Usually IC50 stands for the concentration at which inhibition is half-maximal. A higher IC50 goes with weaker potency. One may read the ED50 as the dose at which the effect has come halfway, by size or by number of responders. A low value points to an effect at a small dose.

Assay [1] has as its system Rattus norvegicus. The assay can be described thus: Effect evaluated in vivo on NE synthesis in NE-rich hemispheres at a 0.39 dose uM/kg(sc). Format: functional. In outline: (§1)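 Rats pretreated with reserpine 5 mg/kg sc 18 h before received test compound sc at 5 mL/kg in neutral solution. After decarboxylase inhibition with NSD 1015, dopa accumulation in hemispheres (mainly cortex) was measured by HPLC-electrochemical detection as an index of NE synthesis. Dose-response used 4–6 dose levels, n = 4.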

In assay [2] the test system is Rattus norvegicus. The assay can be described thus: Effect evaluated in vivo on 5-HTP accumulation in corpus striatum at a dose 0.20 umol/kg (s.c.). Format: functional. In short, it runs like this: (§2)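 Male Sprague-Dawley rats (200–300 g) were pretreated with reserpine 5 mg/kg sc 18 h beforehand. Test drug was given at neutral pH, 5 mL/kg. Aromatic amino acid decarboxylase was blocked with NSD 1015. 5-HTP in the dissected brain region was assayed by HPLC with electrochemical detection.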

The subject of assay [3] is Rattus norvegicus. The assay can be described thus: Effect evaluated in vivo on 5-HTP accumulation in corpus striatum at a dose 6.25 umol/kg (s.c.). Format: functional. In outline: as §2
Assay [4] deals with Rattus norvegicus. The assay can be described thus: Effect evaluated in vivo on 5-HTP accumulation in limbic system at a dose 25 umol/kg (s.c.). Format: functional. In outline: (§3)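 Male Sprague-Dawley rats (200–300 g) were pretreated with reserpine 5 mg/kg sc 18 h before. Test compound was given sc at 5 mL/kg in neutral solution. 5-HT synthesis rate was indexed by […] 5-HTP accumulation after decarboxylase inhibition with NSD 1015, measured by HPLC-electrochemical detection. Dose-response used 4–6 dose levels, n = 4.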

Assay [5] deals with D(2) dopamine receptor (Rattus norvegicus, UniProt P61169). The experiment in a line: Inhibitory activity against Dopamine receptor D2 in rats using [3H]spiperone as radioligand. In short, it runs like this: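 Rat striatal membranes in 50 mM potassium phosphate buffer pH 7.4 were incubated with 0.5 nM [3H]spiperone for 10 min at 37 °C. Specific binding was defined with 10 μM 6,7-ADTN.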

Assay [6] concerns Rattus norvegicus. The experiment in a line: Effect evaluated in vivo on NE synthesis in NE-rich hemispheres at a 6.25d ose uM/kg(sc). Format: functional. In short, it runs like this: as §1
The test system of assay [7] is Rattus norvegicus. The experiment in a line: Effect evaluated in vivo on 5-HTP accumulation in corpus striatum after subcutaneous administration. Format: functional. The following applies: sc. In short, it runs like this: as §2
Assay [8] has as its system Rattus norvegicus. The assay can be described thus: Effect evaluated in vivo on 5-HTP accumulation in limbic system at a dose 0.39 umol/kg (s.c.). Format: functional. In outline: as §2
Assay [9] has as its system Rattus norvegicus. The assay can be described thus: Effect evaluated in vivo on 5-HTP accumulation in corpus striatum at a dose 0.39 umol/kg (s.c.). Format: functional. In short, it runs like this: as §2
In assay [10] the test system is Rattus norvegicus. The assay can be described thus: Effect evaluated in vivo on NE synthesis in NE-rich hemispheres after subcutaneous administration. Format: functional. The conditions noted are these: sc. In outline: as §1
Assay [11] relates to Rattus norvegicus. The assay can be described thus: Effect evaluated in vivo on 5-HTP accumulation in limbic system at a dose 1.56 umol/kg (s.c.). Format: functional. In short, it runs like this:
as §3

The subject of assay [12] is Rattus norvegicus. The experiment in a line: Effect evaluated in vivo on 5-HTP accumulation in limbic system at a dose 0.20 umol/kg (s.c.). Format: functional. In short, it runs like this: as §2
Assay [13] deals with Rattus norvegicus. The assay can be described thus: Effect evaluated in vivo on 5-HTP accumulation in limbic system after subcutaneous administration. The conditions noted are these: sc. Format: functional. In outline:
as §2

Assay [14] relates to Rattus norvegicus. The experiment in a line: Effect evaluated in vivo on NE synthesis in NE-rich hemispheres at a 0.20 dose uM/kg(sc). Format: functional. In outline:
as §1

Assay [15] relates to Rattus norvegicus. The experiment in a line: The compound was tested in vivo for locomotor activity in rats at 25 umol/kg after subcutaneous administration. Format: functional. In short, it runs like this:
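Male Sprague-Dawley rats received reserpine 5 mg/kg sc in the neck 18 h before testing. Test compound was given sc in the neck (n = 4). Rats were placed singly in photocell motility meters immediately after dosing, and counts were accumulated over 30 min (tests 9 a.m.–1 p.m.). Gross behaviour, including 5-HT syndrome, was observed throughout.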

Assay [16] has as its system Rattus norvegicus. The assay can be described thus: Effect evaluated in vivo on NE synthesis in NE-rich hemispheres at a 25 dose uM/kg(sc). Format: functional. In outline: as §1
For assay [17], the system named is Rattus norvegicus. The assay can be described thus: Effect evaluated in vivo on 5-HTP accumulation in corpus striatum at a dose 25 umol/kg (s.c.). Format: functional. In short, it runs like this: as §2
Assay [18] has as its system Rattus norvegicus. The experiment in a line: Effect evaluated in vivo on 5-HTP accumulation in limbic system at a dose 6.25 umol/kg (s.c.). Format: functional. In outline: as §3
Assay [19] relates to Rattus norvegicus. The experiment in a line: Effect evaluated in vivo on NE synthesis in NE-rich hemispheres at a 1.56 dose uM/kg(sc). Format: functional. In outline: as §1
In assay [20] the target is T1, 5-hydroxytryptamine receptor 1A (Rattus norvegicus, UniProt P19327).
T1 sequence (P19327 whole entry): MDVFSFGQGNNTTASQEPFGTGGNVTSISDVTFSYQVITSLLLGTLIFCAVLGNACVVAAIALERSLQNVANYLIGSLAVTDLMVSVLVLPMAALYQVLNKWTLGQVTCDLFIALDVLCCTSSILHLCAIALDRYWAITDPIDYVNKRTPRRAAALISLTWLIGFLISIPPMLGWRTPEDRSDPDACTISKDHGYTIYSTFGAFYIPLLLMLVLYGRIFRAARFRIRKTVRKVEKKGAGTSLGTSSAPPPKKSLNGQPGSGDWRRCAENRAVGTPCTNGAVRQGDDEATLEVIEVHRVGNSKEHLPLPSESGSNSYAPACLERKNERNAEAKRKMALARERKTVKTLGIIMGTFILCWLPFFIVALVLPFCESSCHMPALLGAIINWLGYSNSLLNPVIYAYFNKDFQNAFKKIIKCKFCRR
The experiment in a line: Inhibitory activity against 5-hydroxytryptamine 1A receptor in rats, using [3H]8-OH-DPAT as radioligand. In outline:
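Rat whole-brain membranes (minus brainstem and cerebellum) in 50 mM Tris pH 8.0 with 120 mM NaCl, 4 mM CaCl2, 4 mM MgCl2 and 10 μM pargyline. Rapid filtration, then scintillation counting. Nonspecific binding defined with 10 μM 5-HT. IC50 by semi-log plot and linear regression.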

In assay [21] the test system is Rattus norvegicus. The experiment in a line: Effect evaluated in vivo on 5-HTP accumulation in NE-rich hemispheres at a 0.20 dose uM/kg(sc). Format: functional. In outline:
as §2

In assay [22] the test system is Rattus norvegicus. The assay can be described thus: Effect evaluated in vivo on 5-HTP accumulation in corpus striatum at a dose 12.5 umol/kg (s.c.). Format: functional. In outline:
as §2

For assay [23], the system named is Rattus norvegicus. The assay can be described thus: Effect evaluated in vivo on 5-HTP accumulation in NE-rich hemispheres at a 3.1 dose uM/kg(sc). Format: functional. In outline: as §2
Assay [24] has as its system Rattus norvegicus. The assay can be described thus: Effect evaluated in vivo on 5-HTP accumulation in NE-rich hemispheres at a 0.78 dose uM/kg(sc). Format: functional. In outline:
as §2

Assay [25] concerns Rattus norvegicus. The experiment in a line: Effect evaluated in vivo on 5-HTP accumulation in limbic system at a dose 50 umol/kg (s.c.). Format: functional. In outline: as §3
In assay [26] the test system is Rattus norvegicus. The experiment in a line: Effect evaluated in vivo on 5-HTP accumulation in NE-rich hemispheres at a 50 dose uM/kg(sc). Format: functional. In short, it runs like this:
as §2

For assay [27], the system named is Rattus norvegicus. The experiment in a line: Effect evaluated in vivo on 5-HTP accumulation in limbic system at a dose 12.5 umol/kg (s.c.). Format: functional. In outline: as §3
Assay [28] concerns Rattus norvegicus. The assay can be described thus: Effect evaluated in vivo on 5-HTP accumulation in limbic system at a dose 3.1 umol/kg (s.c.). Format: functional. In short, it runs like this:
as §3

Assay [29] concerns Rattus norvegicus. The experiment in a line: Effect evaluated in vivo on 5-HTP accumulation in corpus striatum at a dose 0.78 umol/kg (s.c.). Format: functional. In outline: as §2
The subject of assay [30] is Rattus norvegicus. The experiment in a line: The compound was tested in vivo for locomotor activity in rats at 0.2 umol/kg after subcutaneous administration.
In assay [31] the test system is Rattus norvegicus. The assay can be described thus: Effect evaluated in vivo on 5-HTP accumulation in limbic system at a dose 0.78 umol/kg (s.c.). Format: functional. In outline:
as §2

The subject of assay [32] is Rattus norvegicus. The experiment in a line: Effect evaluated in vivo on 5-HTP accumulation in corpus striatum at a dose 3.1 umol/kg (s.c.). Format: functional. In short, it runs like this:
as §2

The test system of assay [33] is Rattus norvegicus. The experiment in a line: Effect evaluated in vivo on 5-HTP accumulation in corpus striatum at a dose 50 umol/kg (s.c.). Format: functional. In outline: as §2
Assay [34] has as its system Rattus norvegicus. The experiment in a line: Effect evaluated in vivo on 5-HTP accumulation in NE-rich hemispheres at a 12.5 dose uM/kg(sc). Format: functional. In short, it runs like this: as §2
Assay [35] has as its system Rattus norvegicus. The experiment in a line: Effect evaluated in vivo on 5-HTP accumulation in NE-rich hemispheres at a 0.80 dose uM/kg(sc). Format: functional. In outline:
as §2

Assay [36] deals with Rattus norvegicus. The assay can be described thus: Effect evaluated in vivo on 5-HTP accumulation in NE-rich hemispheres after subcutaneous administration. Format: functional. The following applies: sc. In outline: as §2
Assay [37] concerns Rattus norvegicus. The experiment in a line: Effect evaluated in vivo on 5-HTP accumulation in corpus striatum at a dose 0.80 umol/kg (s.c.). Format: functional. In short, it runs like this:
as §2

Assay [38] concerns Rattus norvegicus. The assay can be described thus: Effect evaluated in vivo on 5-HTP accumulation in limbic system at a dose 0.80 umol/kg (s.c.). Format: functional. In short, it runs like this:
as §3

Structures are written as SMILES. A value given as a limit tells only on which side of the number the result lay.

D(2) dopamine receptor, sequence (P61169 whole entry): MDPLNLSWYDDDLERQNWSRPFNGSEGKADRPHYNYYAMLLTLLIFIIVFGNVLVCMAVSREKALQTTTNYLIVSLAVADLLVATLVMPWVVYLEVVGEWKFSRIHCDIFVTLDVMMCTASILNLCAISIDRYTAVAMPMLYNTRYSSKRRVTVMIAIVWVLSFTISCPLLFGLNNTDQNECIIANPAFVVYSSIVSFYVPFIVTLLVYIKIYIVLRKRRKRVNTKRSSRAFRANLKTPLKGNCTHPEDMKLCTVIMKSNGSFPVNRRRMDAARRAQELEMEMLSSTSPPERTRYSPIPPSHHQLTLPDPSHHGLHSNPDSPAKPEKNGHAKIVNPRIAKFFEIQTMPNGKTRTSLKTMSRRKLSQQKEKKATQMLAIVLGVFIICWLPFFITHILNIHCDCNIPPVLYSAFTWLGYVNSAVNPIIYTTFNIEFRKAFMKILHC

As for `CCCN1CCc2cccc(O)c2CC1`, the Control in assay [1] worked out at 129%; in assay [2], 125%; in [3] it was 67%; in assay [4] it was 76%; in [6], 53%; in assay [8], 129%. In addition, the Control in assay [9] came to 135%; in assay [11] it was 70%; in [12] it was 117%; in assay [14], 115%; in assay [16], 72%; in [17] it was 75%. Further, the Control was found to be 51% in assay [18] and 73% in [19]. Further, the half-inhibitory concentration (IC50) in [5] was over 100000 nM; in [20] it was 81 nM. Moreover, the values for the ED50 in assay [7], in assay [10] and in [13] were 2.2 µmol/kg, 1.4 µmol/kg and 1.3 µmol/kg, respectively. The same molecule showed a Locomotor activity in assay [15] of 102.
For the molecule `COc1cccc2c1CCN(C)CC2`, the Control is recorded as 126% in [21]; 74% in assay [22]; 93% in [23]; 98% in assay [2]; 81% in assay [24]; 67% in [25]. Also, the Control came to 80% in assay [26]; 86% in [27]; 108% in [28]; 97% in [29]; 110% in assay [12]; 93% in assay [31]. Also, the figures for the Control in [32], in assay [33] and in [34] were 89%, 72% and 76%, respectively. Moreover, the IC50 worked out at 2300 nM in assay [5] and 480 nM in assay [20]. The molecule also gave a Locomotor activity in [30] of 8.
Take `CCCCN1CCc2ccc(O)cc2CC1`: the values for the Control in assay [25], in assay [26] and in assay [33] were 119%, 114% and 106%, respectively.
In the case of `CCN1CCc2cccc(O)c2CC1`, the Control in assay [22] stood at 56%; in assay [35], 108 µM/kg; in assay [25], 46%; in [26], 48%; in assay [27], 48%; in assay [37], 100%. Moreover, the Control is 89% in assay [28]; 99% in assay [38]; 96% in [32]; 54% in [33]; 49% in assay [34]. In addition, the ED50 in assay [36] amounted to 6 µmol/kg; in assay [7] it was 6.5 µmol/kg; in assay [13], 5 µmol/kg. Besides, the results for the 50% inhibitory concentration (IC50) in assay [5] and in assay [20] were 14000 nM and 630 nM, respectively. Besides, the Locomotor activity in [30] was 31.
